{"data": "Measured values from different studies", "MAOA": "Amine oxidase [flavin-containing] A (MAOA, Homo sapiens, UniProt P21397)", "PRMT3": "Protein arginine N-methyltransferase 3 (PRMT3, Homo sapiens, UniProt O60678)", "TDP1": "Tyrosyl-DNA phosphodiesterase 1 (TDP1, Homo sapiens, UniProt Q9NUW8)", "LDHA": "L-lactate dehydrogenase A chain (LDHA, Homo sapiens, UniProt P00338)", "note": "Each line is one published result; the experiments were not run side by side."}
{"SMILES": "O=c1cc(-c2ccc(O)cc2)oc2c([C@@H]3O[C@H](CO)[C@@H](O)[C@H](O)[C@H]3O)c(O)cc(O)c12", "target": "MAOA", "assay": "enzyme activity, inhibitor", "IC50": "38.6 µM"}
{"SMILES": "COc1cc(/C=C/C(=O)N2CCC(Cc3ccccc3)CC2)ccc1OC1CCCCC1", "target": "MAOA", "assay": "enzyme activity, inhibitor, fluorescence", "IC50": "63.9 µM"}
{"SMILES": "C(/C=C/c1sc2c3ccccc3ccc2[n+]1CCCc1ccccc1)=C1/Sc2c(ccc3ccccc23)N1CCCc1ccccc1", "target": "PRMT3", "assay": "enzyme activity, inhibitor, radiometric", "IC50": "2.1 µM"}
{"SMILES": "COc1cc(C[C@H]2C(=O)OC[C@@H]2Cc2ccc(OC)c(OC)c2)ccc1O", "target": "Cone cGMP-specific 3',5'-cyclic phosphodiesterase subunit alpha' (PDE6C, Homo sapiens, UniProt P51160)", "assay": "enzyme activity, inhibitor", "IC50": "> 20 µM"}
{"SMILES": "CC(C)(C)OC(=O)N1CCN(C(=O)C(=O)CC(=O)c2cccc(N(Cc3ccccc3)Cc3ccccc3)c2)CC1", "target": "Tyrosine-protein phosphatase non-receptor type 1 (PTPN1, Homo sapiens, UniProt P18031)", "assay": "enzyme activity, inhibitor, absorbance", "setting": "pH 7", "IC50": "9.2 µM"}
{"SMILES": "COc1cc2c(OC)nc3c4cc5c(cc4cc(OCCCN(C)C)c3c2cc1OC)OCO5", "target": "TDP1", "assay": "enzyme activity, inhibitor", "IC50": "5.5 µM"}
{"SMILES": "N=C(NCCCSC[C@H]1O[C@@H](n2cnc3c(NCCCc4ccccc4)ncnc32)[C@H](O)[C@@H]1O)NCC1CCCCC1", "target": "PRMT3", "assay": "enzyme activity, inhibitor, fluorescence", "IC50": "> 100 µM"}
{"SMILES": "COc1cc(-c2cc(=O)c3c(O)c(OC)c(O[C@@H]4O[C@H](CO)[C@@H](O)[C@H](O)[C@H]4O)cc3o2)ccc1O", "target": "LDHA", "assay": "enzyme activity, inhibitor", "setting": "pH 7.4", "IC50": "153 µM"}
{"SMILES": "C[C@@H](N)COc1ccc(-c2cnc3ccc(N[C@H](C)c4cccc(F)c4)nn23)cc1", "target": "High affinity nerve growth factor receptor (NTRK1, Homo sapiens, UniProt P04629)", "assay": "enzyme activity, inhibitor", "IC50": "0.0044 µM"}
{"SMILES": "O=C(Nc1ccc([N+](=O)[O-])cc1[N+](=O)[O-])c1ccccc1", "target": "MAOA", "assay": "enzyme activity, inhibitor", "IC50": "0.126 µM"}
{"SMILES": "CCNC(=O)NCCSC[C@H]1O[C@@H](n2cnc3c(N)ncnc32)[C@H](O)[C@@H]1O", "target": "PRMT3", "assay": "enzyme activity, inhibitor, fluorescence", "IC50": "> 100 µM"}
{"SMILES": "C[C@@H]1C[C@@H](O)/C=C/C=C\\CC(=O)Cc2c(Cl)c(O)cc(O)c2C(=O)O1", "target": "Mitogen-activated protein kinase kinase kinase 7 (MAP3K7, Homo sapiens, UniProt O43318)", "assay": "enzyme activity, inhibitor, ATP luminescence", "IC50": "> 10 µM"}
{"SMILES": "NS(=O)(=O)c1cccc(Cc2c(-c3ccc(F)c(F)c3)[nH]n(-c3nc(C(=O)O)cs3)c2=O)c1", "target": "LDHA", "assay": "enzyme activity, inhibitor", "IC50": "> 50 µM"}
{"SMILES": "Nc1ncnc2c1ncn2[C@@H]1O[C@H](CSCCNC(=O)NCc2ccccc2)[C@@H](O)[C@H]1O", "target": "PRMT3", "assay": "enzyme activity, inhibitor, fluorescence", "IC50": "0.52 µM"}
{"SMILES": "COc1cccc(OC)c1OCCNCC1COc2ccccc2O1 (stereo not shown)", "target": "Alpha-1A adrenergic receptor (ADRA1A, Homo sapiens, UniProt P35348)", "assay": "ligand displacement, radioligand", "IC50": "0.00036 µM"}
{"SMILES": "CCN(CC)CCCOc1cc2cc3c(cc2c2nc(OC)c4cc(OC)c(OC)cc4c12)OCO3", "target": "TDP1", "assay": "enzyme activity, inhibitor, fluorescence", "IC50": "5.4 µM"}
{"SMILES": "Cc1ccc(C(=O)Nc2ccc(S(=O)(=O)O)c3cc(S(=O)(=O)O)cc(S(=O)(=O)O)c23)cc1NC(=O)c1cccc(NC(=O)Nc2cccc(C(=O)Nc3cc(C(=O)Nc4ccc(S(=O)(=O)O)c5cc(S(=O)(=O)O)cc(S(=O)(=O)O)c45)ccc3C)c2)c1", "target": "P2X purinoceptor 4 (P2RX4, Homo sapiens, UniProt Q99571)", "assay": "calcium signal, antagonist", "IC50": "44.2 µM"}
{"SMILES": "COc1oc(=O)c2cc(N)ccc2c1Cl", "target": "Rhomboid protease AarA (Providencia stuartii, UniProt P46116)", "assay": "enzyme activity, inhibitor, fluorescence", "IC50": "71 µM"}
{"SMILES": "Cc1c(C)c2c(c(C)c1O)CCC(C)(COc1ccc(CC3SC(=O)NC3=O)cc1)O2 (stereo not shown)", "target": "Peroxisome proliferator-activated receptor delta (PPARD, Homo sapiens, UniProt Q03181)", "assay": "enzyme activity, inhibitor", "IC50": "46 µM"}
